Structures are written as SMILES. In brackets after ≈: the same amount, converted by molar mass.

Data set [1] has as its system Mycobacterium tuberculosis. The data set is described as follows: Antibacterial activity against Mycobacterium tuberculosis H37Rv assessed as growth inhibition by two-fold serial dilution method. The data set is classed as functional. The conditions noted are these: for MIC: Mycobacterium tuberculosis, H37Rv.
A short description of data set [2]: Retardation factor, Rm of the compound in acetone-water-silica gel layer. The data set is classed as physicochemical. The conditions noted are these: buffer. The gist of the method:
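Reversed-phase partition chromatography. The mobile phase was acetone–water; the stationary phase was a silica gel layer impregnated with a paraffin solution in n-hexane.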

Data set [3] is described as follows: Dissociation constant, pKa of the compound.
Data set [4] is described as follows: Dissociation constant, pKa of the compound at 25 degC by spectrophotometric analysis. The data set is classed as physicochemical. In outline: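 Determined spectrophotometrically at 25 °C (±1). For the approximate value of the nitro-substituted pyridine, the Hammett acidity function (H0) was used.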
For data set [5], the system named is Mycobacterium tuberculosis. In words: Antibacterial activity against Mycobacterium tuberculosis assessed as growth inhibition in presence of 16 uM nicotinic acid hydrazide. The data set is classed as functional.
In data set [6] the test system is Mycobacterium tuberculosis. The data set is described as follows: Antibacterial activity against Mycobacterium tuberculosis assessed as growth inhibition. The class given is functional. In outline:
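Liquid-culture serial dilution against M. tuberculosis H37Rv, with √2 dilution steps. The test medium had 0.7% protein content. MIC (μM) was taken as the average of at least two determinations. Isoniazid served as the standard in every experiment. Activity was expressed as 1/MIC.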

Data set [7] can be described thus: 1-octanol-phosphate buffer partition coefficient, log P of the compound at pH 7.4. The class given is physicochemical.
For data set [8], the system named is Mycobacterium tuberculosis. In words: microbe, parasite or virus in culture.
Data set [9] deals with Mycobacterium tuberculosis. The data set is described as follows: Antibacterial activity against Mycobacterium tuberculosis assessed as growth inhibition at pH 7. The data set is classed as functional.
Data set [10] deals with Mycobacterium tuberculosis. The data set is described as follows: Antibacterial activity against Mycobacterium tuberculosis using acidic culture media at pH 5.9 assessed as growth inhibition. The class given is functional.

In the case of `NNC(=O)c1ccnc(I)c1`, in data set [1], the “log(1/MIC)” value is recorded as -2.404. This compound had a Rm in [2] of 0.931. With `CC(=O)NCc1cc(C(=O)NN)ccn1`, the “log(1/MIC)” value in data set [1] is -2.386. In [2], this compound came in with a Rm of 0.34. The term pKa denotes the negative logarithm of the acid dissociation constant. Read a high pKa as a group that holds its proton tightly. For the compound `COc1ccccn1`, in data set [3], the pKa was 3.06. As to `CCN(CC)c1cc(C(=O)NN)ccn1`, the “log(1/MIC)” value in data set [1] is -2.856. For the same compound, the Rm in data set [2] worked out at 1.383. Regarding `CCCc1ccccn1`, in data set [3], the pKa amounted to 5.97. Take `Fc1ccccn1`: the pKa in [3] stood at 0.44.

For the compound `NNC(=O)c1ccnc(Br)c1`, in [1], the “log(1/MIC)” value is recorded as -2.79 and the MIC amounted to 616 µM (≈ 133 µg/mL). The Rm in data set [2] was 0.866. Compound `Brc1ccccn1` yielded a pKa in [3] of 0.9. `c1ccc(Cc2ccccn2)cc1` returned a pKa in [3] of 5.13. Consider `CCOc1ccccn1`, for which the pKa in [4] was 3.47. On to `Cc1cc(C(=O)NN)ccn1`, for which the “log(1/MIC)” value in data set [1] is on record as -0.716. Besides, the Rm in data set [2] is on record as 0.697.

By logD is commonly meant the decadic logarithm of the distribution of all forms, ionised or not, between an organic phase and buffer at a given pH. Higher therefore signals a more lipophilic compound. For the compound `NNC(=O)c1ccncc1` [ISONIAZID], the MIC in [5] was found to be 1900 µM; in data set [6] it was 1 µM (≈ 0.137 µg/mL); in data set [1] it was 1.1 µM (≈ 0.151 µg/mL); in [8], 0.5 µM (≈ 0.0686 µg/mL). The compound also returned a logD in [7] of -1.14. The “log(1/MIC)” value in data set [1] was -0.041. Besides, the Rm in [2] is recorded as 0.372.

For `CCN(CC)c1ccccn1`, in [4], the pKa stood at 7.32.

Regarding `O=C(O)c1ccncc1` [ISONICOTINIC ACID], the results for the MIC in data set [9] and in data set [10] were above 4000 µM and 128 µM (≈ 15.8 µg/mL), respectively. The pKa in data set [3] was 4.84. In the case of `CCCc1cc(C(=O)NN)ccn1`, the “log(1/MIC)” value in [1] was -1.742. In data set [2], the Rm came to 1.168. The corresponding values for `NNC(=O)c1ccnc([N+](=O)[O-])c1` are -2.569 and 0.577.

As for `CC(C)Cc1cc(C(=O)NN)ccn1`, in data set [1], the “log(1/MIC)” value is on record as -2.653 and the MIC came out at 450 µM (≈ 87 µg/mL). This compound displayed a Rm in [2] of 1.366.

On to `CCOc1cc(C(=O)NN)ccn1`, for which, in [1], the “log(1/MIC)” value was -2.655. This compound also gave a Rm in [2] of 0.954. The matching figures for `NNC(=O)c1ccnc(Cl)c1`: -2.593 and 0.63. `C=Cc1cc(C(=O)NN)ccn1`: the “log(1/MIC)” value in [1] is -1.544. The Rm in data set [2] is given as 1.02. The matching figures for `CCc1cc(C(=O)NN)ccn1`: -1.324 and 0.862. As for `CCc1ccccn1`, in data set [3], the pKa stood at 5.97.

For `NNC(=O)c1ccnc(F)c1`, in data set [1], the “log(1/MIC)” value is -2.415 and the MIC worked out at 260 µM (≈ 40.3 µg/mL). In data set [2], the Rm worked out at 0.42. In the case of `C=Cc1ccccn1`, in [3], the pKa came to 4.98.

Take `NNC(=O)c1ccnc(N)c1`: in data set [1], the “log(1/MIC)” value is given as -1.161. The compound also registered a Rm in data set [2] of 0.32. Consider `COc1cc(C(=O)NN)ccn1`, for which the “log(1/MIC)” value in data set [1] is recorded as -2.185. For the same compound, in [2], the Rm amounted to 0.783. With `CC(=O)NCc1ccccn1`, the pKa in data set [4] was 4.23. With `NNC(=O)c1ccnc(-c2ccccc2)c1`, the “log(1/MIC)” value in [1] was -1.699. Besides, the Rm in [2] is recorded as 1.643. The corresponding values for `NNC(=O)c1ccnc(Cc2ccccc2)c1` are -1.585 and 1.365. For `Nc1ccccn1` [2-AMINOPYRIDINE], the pKa in data set [3] was 6.71. On to `NNC(=O)c1cccnc1` [NICOTINIC ACID HYDRAZIDE], for which, in [6], the MIC amounted to 1900 µM (≈ 261 µg/mL). The compound `CC(=O)Nc1ccccn1` yielded a pKa in data set [3] of 4.09. `CC(=O)Nc1cc(C(=O)NN)ccn1`: the “log(1/MIC)” value in data set [1] was -3.332. The Rm in data set [2] turned out to be 0.266.

For the origin of these results see ChEMBL document CHEMBL3272064, “Mode of action and quantitative structure-activity correlations of tuberculostatic drugs of the isonicotinic acid hydrazide type” (J Med Chem, 1976).
